Screens: PubChem, Broad Institute
miR122 inh – inhibitors of miR-122 in Huh7 cells; Huh7 miR-122 Renilla luciferase sensor, 48 h; neutral wells = 0, positive control = 100; activation (reporter increase), % at 12.5 µM; AID 602342; 340,000 compounds, 0.3% hits;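 active = mean replicate activation score at least 90 and every replicate individually at or above 90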;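 note: higher luciferase means less miR-122 activity so hits act as miR-122 inhibitors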
CAL PDZ FP-1 – blocks peptide binding to the human CAL PDZ domain. AID 602252. 300,000 compounds, 0.92% hits. purified CAL PDZ, TMR-peptide fluorescence polarization, 1 h. inhibition, % at 24.9 µM;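 active = mean inhibition of at least 30% with at least half of replicates also reaching 30%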;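 note: 0% = DMSO neutral control and 100% = excess unlabeled competitor peptide PRC23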
PvdQ inh – blocks Pseudomonas aeruginosa PvdQ acylase activity. inhibition, % at 10 µM. AID 488965. purified PvdQ acylase, fluorescence plate reader. 340,000 compounds, 0.063% hits; in the data active = inhibition above about 30%, passing the limit was not always enough;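 note: 0% = vehicle neutral wells and 100% = reference inhibitor wells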
CAL PDZ FP-2 – human CAL PDZ-peptide interaction inhibition. Q9HD26. 330,000 compounds, 0.02% hits. purified CAL PDZ, TMR-peptide fluorescence polarization, 1 h. inhibition, % at 20 µM;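 active = highest replicate inhibition of at least 40%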;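 note: plate controls were DMSO neutral control wells for no effect and unlabeled competitor peptide control wells for full effect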
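material = purified tagged CAL PDZ domain construct (CerCALP) | compound dosing = 20 µM, one dose | times = 1 h at RT | measured by = fluorescence polarization from S- and P-plane intensities, G-factor corrected | read-out = inhibition from polarization loss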
* hit, by the source's call; . = no result given; [ ] = remark or other dose. Most compounds without a hit are left out; they make up all but 0.95% or so of the library.

SMILES	miR122 inh	CAL PDZ FP-1	PvdQ inh	CAL PDZ FP-2
COc1ccc(CC(=O)Nc2ccc(S(=O)(=O)Nc3cc(C)on3)cc2)cc1	4	49*	-12	-1
O=C(CSc1nnc(-c2ccccc2F)n1C1CCCCC1)N1CCCC1	-5	6	-2	-2
CCc1noc(C)c1C(=O)N(CCOC)c1c(N)n(CC(C)C)c(=O)[nH]c1=O	-5	38*	-10	0
O=C(CSc1ncccc1C(=O)O)NC1CCCCCCC1	-10	60*	-6	-1
CC(C)CCNC(=O)C1(c2cccs2)CCOCC1	-3	-2	7	-3
CCN(CC(=O)Nc1cccc(OC)c1)CC(=O)Nc1ccc(C)cc1Cl	.	66*	-15	.
CC(=O)Oc1cc(C(=O)OCC(=O)NC23CC4CC(CC(C4)C2)C3)cc(OC(C)=O)c1OC(C)=O	-15	.	-8	0
CCOc1ncccc1C(=O)OCC(=O)N(CC(C)C)C1CCS(=O)(=O)C1 (stereo not given)	-1	57*	-14	0
COc1ccc(S(=O)(=O)N2CCCCCC2)cc1C(=O)OCC(=O)NC(N)=O	-2	-4	-11	-1
CCN(CC)S(=O)(=O)c1ccc(NC(=S)NC(=O)C(C)C)cc1	.	-2	-8	-2
COc1cc(NC(=S)Nc2ccccn2)cc(OC)c1OC	.	0	-7	-1
CCOC(=O)C1=C(C)Nc2nc(C)nn2C1c1ccc(OC)c(OC)c1 (stereo not given)	-7	.	-14	-1
CCC(C)NC(=S)Nc1ccccc1 (stereo not given)	.	75*	-14	0
O=C(CSc1nnc(CNC(=O)c2c(F)cccc2Cl)o1)Nc1ccccc1	-3	-5	4	-2
CN(C)CCC(C(=O)c1ccccc1)c1ccccn1 (stereo not given)	-4	85*	-19	0
c1ccc(CNc2nnnn2-c2ccccc2)cc1	128*	4	-9	-2
COc1cccc(CN(c2ccc3c(c2)CCC3)S(=O)(=O)c2ccc(-n3cnnn3)c(OC)c2)c1	25	42*	-12	-1
CCCN(CC(=O)Nc1ccccc1OC)C(=O)CC1CCCC1	-10	0	-3	2
CN(C)C(=O)CN1C(=O)NC2(CCc3ccccc32)C1=O (stereo not given)	-1	-6	-10	-2
Cc1cc(C)c(C(=O)COc2cccnc2[N+](=O)[O-])cc1C	5	-3	-9	.
Cc1ncc(CN2CCN(C3CCCC3)C(CCO)C2)s1 (stereo not given)	1	82*	-15	0
CC(C)CC#Cc1ccc([C@H]2[C@H]3CN(C(=O)c4ccc5c(c4)OCO5)CCCCN3[C@H]2CO)cc1	-9[16.7 µM]	.	.	.
Cc1cc(C)cc(NC(=O)N2CCCC2C(=O)NCc2ccco2)c1 (stereo not given)	.	76*	-10	0
CC(=O)N1c2ccc(S(=O)(=O)N3CCC(C(=O)Nc4cc(C)ccn4)CC3)cc2CC1C (stereo not given)	-8	67*	-10	-1
CC(OC(=O)c1cc[n+]([O-])cc1)C(=O)Nc1ccc(C(N)=O)cc1 (stereo not given)	5	.	0	0
SMILES	miR122 inh	CAL PDZ FP-1	PvdQ inh	CAL PDZ FP-2
CCOc1ccc(CN2CCN(Cc3cccn3-c3cccnc3)CC2CCO)cc1 (stereo not given)	.	78*	-13	-1
COc1ccc(N)cc1C#N	6	5	-9	0
COc1cc2cnc(Cl)nc2cc1OC	-10	-1	7	-1
O=C(Nc1cccc([N+](=O)[O-])c1)c1cc(S(=O)(=O)Nc2ccccn2)ccc1Cl	8	44*	-3	0
CN(CCOc1ccccc1)C(=O)c1cc([N+](=O)[O-])ccc1N1CCOCC1	.	33*	-2	-1
O=C(Cc1c(F)cccc1Cl)Nc1ccccc1C(=O)N1CCOCC1	-10	-4	-12	0
Cc1ccc(C(=O)Nc2ccc(S(=O)(=O)NCc3ccco3)cc2)cc1	48	.	-8	0
CSc1nc2c(c(=O)[nH]1)C(c1cccs1)C1=C(CCCC1=O)N2 (stereo not given)	6	32*	-13	-1
O=C1CCCc2c1ccc1ccccc21	-4	.	-14	0
Cn1c(N)c(C(=O)COC(=O)c2ncc(Cl)c(Cl)c2Cl)c(=O)n(C)c1=O	-6	55*	-18	-1
O=[N+]([O-])c1ccc(Cl)cc1N/N=C/c1ccncc1	2	.	2	0
CCCN(CC(=O)Nc1ccccc1OC)C(=O)c1ccccn1	0	74*	-11	0
COc1ccc(NC(=O)Nc2c[nH]c(=O)[nH]c2=O)cc1	-1	59*	-13	-1
COc1cc(C)c(S(=O)(=O)NOCc2ccc([N+](=O)[O-])cc2)c(C)c1C	323*	-1	9	1
Cc1ccccc1N1CCN(C(=O)C2CCC(=O)N(C3CCCC3)C2)CC1 (stereo not given)	-8	79*	-14	0
COc1ccc(CCNC(=O)Cn2c(=O)n(-c3cc(F)ccc3F)c(=O)c3sccc32)cc1OC	-6	2	-9	-1
CC(=O)N1c2ccc(S(=O)(=O)N3CCCC3)cc2CC1C(=O)NCc1ccccc1F (stereo not given)	-9	4	0	-1
COCCNC(=O)CSc1nc2nn(-c3ccccc3)c(=O)c-2c2n1CCCCC2	2	-4	-1	0
O=C(Nc1ccc(Cl)cc1)N1CCN(C(=O)C2CCCO2)CC1 (stereo not given)	-5	-6	-9	0
COc1cccc(CN(CC2CCCO2)S(=O)(=O)c2ccc(-n3cnnn3)c(OC)c2)c1 (stereo not given)	.	1	-9	-2
CC(C)(C)NC(=O)C1CC1(c1ccccc1)c1ccccc1 (stereo not given)	.	46*	-21	.
Cc1ccc(-c2ccc3c(c2)O[C@H](CN(C)Cc2ccc(F)cc2)[C@@H](C)CN([C@H](C)CO)S3(=O)=O)cc1	98*[16.7 µM]	.	.	.
Cc1cc(C(=O)OCC(=O)NCCN2C(=O)CSC2=O)ccc1[N+](=O)[O-]	.	90*	-21	0
C=CCc1c(C)nc(C)nc1N/N=C/c1ccccc1	4	.	-11	-1
OCC1OC(n2cnc3c(NCc4ccccc4O)ncnc32)C(O)C1O (stereo not given)	572*	-4	-3	-3
SMILES	miR122 inh	CAL PDZ FP-1	PvdQ inh	CAL PDZ FP-2
Cc1[nH]c(=O)c(C(=O)/C=C/c2ccccc2F)c2c1CCCC2	182*	.	-4	0
CCCC#Cc1cnc2c(c1)C(=O)N([C@@H](C)CO)C[C@@H](C)[C@H](CN(C)C(=O)Nc1cccc(F)c1)O2	-1[16.7 µM]	.	.	.
CCCCOc1ccc(S(=O)(=O)Nc2ccc(NC(C)=O)cc2)cc1	205*	.	-19	-1
Cc1cc(CN(C)C(=O)c2cc(COc3ccc4ncccc4c3)on2)on1	-35	76*	-14	-2
CC1CCN(C(=O)CSc2nnc(CNC(=O)c3ccc(S(=O)(=O)N(C)C)cc3)o2)CC1	-6	55*	-5	0
COn1c(-c2ccccc2)nc2ccc(Cl)cc21	-4	-2	-4	0
Nc1nc(N)c(Br)c(Nc2ccc(Cl)c(Cl)c2)n1	10	.	0	0
